Measured values as given in ChEMBL document CHEMBL1828613, “Optimization of cellular activity of G9a inhibitors 7-aminoalkoxy-quinazolines” (J Med Chem, 2011).

Columns and labels:
MDA-MB-231 = assay: Cytotoxicity against human MDA-MB-231 cells assessed as cell viability after 48 hrs by MTT assay; type: functional, cell-based; details: MDA-MB-231, 48 h
[1] = molecular target: T1, Histone-lysine N-methyltransferase EHMT2 (Homo sapiens, UniProt Q96KQ7); assay: Inhibition of G9a in human MDA-MB-231 cells assessed as reduction of H3K9me2 after 48 hrs by In-Cell Western assay; type: cell-based
T1 sequence (Q96KQ7 whole entry): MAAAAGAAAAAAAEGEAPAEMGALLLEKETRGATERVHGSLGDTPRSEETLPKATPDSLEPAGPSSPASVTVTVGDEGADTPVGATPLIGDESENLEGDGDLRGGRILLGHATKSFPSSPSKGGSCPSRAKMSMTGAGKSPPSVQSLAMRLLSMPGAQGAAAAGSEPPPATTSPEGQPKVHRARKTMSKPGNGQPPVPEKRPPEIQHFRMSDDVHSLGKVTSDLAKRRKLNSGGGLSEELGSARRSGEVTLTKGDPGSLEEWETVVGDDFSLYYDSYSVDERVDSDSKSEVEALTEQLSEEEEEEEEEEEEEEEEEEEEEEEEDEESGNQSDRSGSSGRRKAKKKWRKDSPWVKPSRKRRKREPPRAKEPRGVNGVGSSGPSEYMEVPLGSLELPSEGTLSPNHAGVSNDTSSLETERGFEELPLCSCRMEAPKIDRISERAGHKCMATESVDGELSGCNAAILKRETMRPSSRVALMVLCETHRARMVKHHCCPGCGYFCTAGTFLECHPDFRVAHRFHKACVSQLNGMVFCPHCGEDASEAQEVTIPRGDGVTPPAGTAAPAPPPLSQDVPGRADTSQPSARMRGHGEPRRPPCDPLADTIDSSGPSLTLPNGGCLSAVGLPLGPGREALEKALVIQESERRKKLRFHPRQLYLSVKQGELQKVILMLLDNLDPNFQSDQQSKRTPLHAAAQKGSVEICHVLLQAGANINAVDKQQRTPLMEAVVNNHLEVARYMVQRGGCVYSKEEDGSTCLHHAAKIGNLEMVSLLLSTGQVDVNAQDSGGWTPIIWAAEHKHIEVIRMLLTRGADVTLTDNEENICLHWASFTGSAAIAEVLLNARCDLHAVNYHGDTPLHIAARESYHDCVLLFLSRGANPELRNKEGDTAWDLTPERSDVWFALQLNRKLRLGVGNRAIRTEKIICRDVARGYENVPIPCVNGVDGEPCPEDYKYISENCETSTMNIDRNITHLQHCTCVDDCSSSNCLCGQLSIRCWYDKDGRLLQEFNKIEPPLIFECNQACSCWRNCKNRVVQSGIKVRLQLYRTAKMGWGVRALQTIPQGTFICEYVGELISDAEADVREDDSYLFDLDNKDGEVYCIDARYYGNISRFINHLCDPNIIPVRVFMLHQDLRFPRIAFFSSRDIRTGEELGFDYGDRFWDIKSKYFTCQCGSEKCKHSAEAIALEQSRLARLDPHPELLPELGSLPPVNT
Outline: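 In-Cell Western: MDA-MB-231 cells grown in RPMI/10% FBS were seeded at 5–10 thousand per well and treated 48 h across a concentration series. Cells were fixed in 2% formaldehyde, blocked in 1% BSA, and stained with H3K9me2 antibody (1/800, 2 h), then IR800 secondary plus DRAQ5. Three wells were stained and one kept as background. The 800 nm signal was normalized to background and DRAQ5 and expressed as % control. IC50 from a sigmoidal variable-slope fit, averaging at least duplicate runs.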

[2] = molecular target: T1, Histone-lysine N-methyltransferase EHMT2; assay: Inhibition of G9a in human HCT116 cells assessed as reduction of H3K9me2 after 48 hrs by In-Cell Western assay; type: cell-based, HCT-116
[3] = molecular target: T1, Histone-lysine N-methyltransferase EHMT2; assay: Inhibition of G9a in human IMR90 cells assessed as reduction of H3K9me2 after 48 hrs by In-Cell Western assay; type: cell-based, IMR-90
[4] = molecular target: T1, Histone-lysine N-methyltransferase EHMT2; assay: Inhibition of G9a in p53-deficient human HCT116 cells assessed as reduction of H3K9me2 after 48 hrs by In-Cell Western assay; type: cell-based, HCT-116
[5] = molecular target: T1, Histone-lysine N-methyltransferase EHMT2; assay: Inhibition of G9a in human MCF7 cells assessed as reduction of H3K9me2 after 48 hrs by In-Cell Western assay; type: cell-based
[6] = molecular target: T1, Histone-lysine N-methyltransferase EHMT2; assay: Inhibition of G9a in human 22Rv1 cells assessed as reduction of H3K9me2 after 48 hrs by In-Cell Western assay; type: cell-based, CWR22R
[7] = molecular target: T1, Histone-lysine N-methyltransferase EHMT2; assay: Inhibition of G9a in human PC3 cells assessed as reduction of H3K9me2 after 48 hrs by In-Cell Western assay; type: cell-based, PC-3
[8] = molecular target: T1, Histone-lysine N-methyltransferase EHMT2; assay: Inhibition of G9a assessed as hydrolysis of S-adenosyl-L-homocysteine after 2 mins by SAHH-coupled fluorescence assay
[9] = Ratio of EC50 for human MDA-MB-231 cells to IC50 for G9a in human MDA-MB-231 cells
Outline: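 ICW used DRAQ5-normalized H3K9me2 immunofluorescence. MTT was read at 570 nm corrected at 650 nm. Each value was a sigmoidal variable-slope fit averaged over at least duplicate runs.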

IMR-90 = assay: Cytotoxicity against human IMR90 cells assessed as cell viability after 48 hrs by MTT assay; type: cell-based; details: IMR-90, 48 h
Outline: (§1)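 MTT viability read after 48 h inhibitor exposure. Culture media were alphaMEM + 10% FBS for 22RV1, DMEM + 10% FBS for IMR90 and MCF7, and RPMI + 10% FBS for PC3. Medium was replaced with phenol-red-free DMEM 10% FBS containing 1 mg/ml MTT for 1–2 h. Formazan was dissolved in acidified isopropanol/1% Triton and read at 570 nm minus 650 nm. EC50 came from a sigmoidal variable-slope fit, averaging at least duplicate runs.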

CWR22R = assay: Cytotoxicity against human 22Rv1 cells assessed as cell viability after 48 hrs by MTT assay; type: functional, cell-based; details: 22Rv1, 48 h; outline: as §1
PC-3 = assay: Cytotoxicity against human PC3 cells assessed as cell viability after 48 hrs by MTT assay; type: functional, cell-based; details: PC-3, 48 h; outline: as §1
[10] = Cytotoxicity against human […] assessed as cell viability after 48 hrs by MTT assay; type: functional, cell-based; outline: as §1

Compound COc1cc2c(NC3CCN(C)CC3)nc(N3CCCN(C)CC3)nc2cc1OCCCN(C)C has an EC50 (MDA-MB-231) of 34 µM.
With COc1cc2c(NC3CCN(CC4CCCCC4)CC3)nc(N3CCCN(C(C)C)CC3)nc2cc1OCCCN1CCCCC1 the IC50 [1] was 0.025 µM, the IC50 [2] was 0.051 µM and the IC50 [3] was 0.046 µM. For the same compound, the EC50 (MDA-MB-231) was 2.8 µM, the IC50 [4] was 0.072 µM and the IC50 [5] was 0.018 µM. For the same compound, the IC50 [6] was 0.024 µM, the IC50 [7] was 0.026 µM and the IC50 [8] was 0.004 µM.
For COc1cc2c(NC3CCN(C(C)C)CC3)nc(N3CCCCC3)nc2cc1OCCCN1CCCC1, the IC50 [1] was 0.15 µM, the Ratio [9] was 47 and the EC50 (MDA-MB-231) was 7 µM. For the same compound, the IC50 [8] was 0.016 µM.
Compound COc1cc2c(NC3CCN(C)CC3)nc(N3CCCN(C)CC3)nc2cc1OCCOCCN(C)C has an IC50 [1] of 11 µM and an EC50 (MDA-MB-231) of over 40 µM.
COc1cc2c(NC3CCN(C4CCCCC4)CC3)nc(N3CCCN(C)CC3)nc2cc1OCCCN1CCCCC1 gave an IC50 [1] of 0.056 µM, an EC50 (MDA-MB-231) of 2.9 µM and an IC50 [8] of 0.011 µM.
COc1cc2c(NC3CCN(C(C)C)CC3)nc(N3CCCN(CC4CCCCC4)CC3)nc2cc1OCCCN1CCCC1 showed an IC50 [1] of 0.093 µM, a Ratio [9] of 8 and an EC50 (MDA-MB-231) of 0.76 µM.
Work on COc1cc2c(NC3CCN(C(C)C)CC3)nc(N3CCCN(C(C)C)CC3)nc2cc1OCCCN1CCCCC1 yielded an IC50 [1] of 0.054 µM, an EC50 (MDA-MB-231) of 4.1 µM and an IC50 [8] of 0.008 µM.
COc1cc2c(NC3CCN(C(C)C)CC3)nc(N3CCCN(C)CC3)nc2cc1OCCCN1CCCC1 showed an IC50 [1] of 0.52 µM, a Ratio [9] of 3 and an EC50 (MDA-MB-231) of 1.4 µM. For the same compound, the IC50 [8] was 0.01 µM.
For COc1cc2c(NC3CCN(C(C)C)CC3)nc(N3CCCN(C4CCCCC4)CC3)nc2cc1OCCCN1CCCC1, the IC50 [1] was 0.1 µM, the Ratio [9] was 7 and the EC50 (MDA-MB-231) was 0.73 µM. The IC50 [8] was 0.022 µM.
COc1cc2c(NC3CCN(C(C)C)CC3)nc(C3CCCCC3)nc2cc1OCCOCCN(C)C showed an IC50 [1] of 0.18 µM, an EC50 (MDA-MB-231) of 13 µM and an IC50 [8] of 0.021 µM.
Compound COc1cc2c(NC3CCN(C(C)C)CC3)nc(N3CCCN(c4ccccc4)CC3)nc2cc1OCCCN1CCCC1 has an IC50 [1] of 0.22 µM, a Ratio [9] of 10 and an EC50 (MDA-MB-231) of 2.1 µM. It also gave an IC50 [8] of 0.01 µM.
Compound CCN1CCCN(c2nc(NC3CCN(C(C)C)CC3)c3cc(OC)c(OCCCN4CCCC4)cc3n2)CC1 has an IC50 [1] of 0.47 µM, a Ratio [9] of 4 and an EC50 (MDA-MB-231) of 1.7 µM.
Work on COc1cc2c(NC3CCN(C(C)C)CC3)nc(C3CCCCC3)nc2cc1OCCCN1CCCCC1 yielded an IC50 [1] of 0.26 µM, an EC50 (MDA-MB-231) of 7.6 µM and an IC50 [8] of 0.11 µM.
COc1cc2c(NC3CCN(C(C)C)CC3)nc(N3CCCN(C(C)C)CC3)nc2cc1OCCCN1CCCC1 showed an IC50 [1] of 0.34 µM, a Ratio [9] of 13 and an EC50 (MDA-MB-231) of 4.5 µM. For the same compound, the IC50 [8] was 0.002 µM.
With COc1cc2c(NC3CCN(C(C)C)CC3)nc(N3CCCCCC3)nc2cc1OCCCN1CCCC1 the IC50 [1] was 0.1 µM, the Ratio [9] was 57 and the EC50 (MDA-MB-231) was 5.7 µM. For the same compound, the IC50 [8] was 0.02 µM.
With COc1cc2c(NC3CCN(C(C)C)CC3)nc(C3CCCCC3)nc2cc1OCCCN1CCCC1 the EC50 (IMR-90) was 2.3 µM, the EC50 (CWR22R) was 4.5 µM and the EC50 (PC-3) was 14 µM. The EC50 [10] was 7.6 µM.
Compound COc1cc2c(NC3CCN(C(C)C)CC3)nc(N3CCCCCC3)nc2cc1OCCCN1CCCCC1 has an IC50 [1] of 0.24 µM, an EC50 (MDA-MB-231) of 6.6 µM and an IC50 [8] of 0.031 µM.
In the case of COc1cc2c(NC3CCN(C(C)C)CC3)nc(N3CCCN(Cc4ccccc4)CC3)nc2cc1OCCCN1CCCC1, the IC50 [1] is reported as 0.058 µM, the Ratio [9] is reported as 10 and the EC50 (MDA-MB-231) is reported as 0.6 µM. It also gave an IC50 [8] of 0.009 µM.
In the case of COc1cc2c(NC3CCN(C)CC3)nc(N3CCCN(C)CC3)nc2cc1OCCCN1CCCC1, the EC50 (MDA-MB-231) is reported as 15 µM.
COc1cc2c(NC3CCN(C)CC3)nc(N3CCCN(C)CC3)nc2cc1OCCCN1CCCCC1 gave an EC50 (MDA-MB-231) of 12 µM.
